From ChEMBL document CHEMBL1649560, “Beta-lactamase-mediated beta-lactam resistance in Campylobacter species: prevalence of Cj0299 (bla OXA-61) and evidence for a novel beta-Lactamase in C. jejuni” (2009)

Tests used:
Format in all cases: functional
Campylobacter jejuni [1] = assay: Antibacterial activity against Campylobacter jejuni isolate P270 harboring blaOXA-61::cat gene by NCCLS agar doubling dilution method
Campylobacter jejuni [2] = assay: Antibacterial activity against bla gene-positive and nitrocefin reaction-positive beta-lactamase harboring Campylobacter jejuni isolate P1618 by NCCLS agar doubling dilution method
How it was run: (§1)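 MICs of β-lactams by agar doubling dilution following the NCCLS (CLSI) Campylobacter Working Group procedure, with C. jejuni NCTC 11168 and C. coli NCTC 11366 as controls. Isolates were from UK poultry flocks. β-Lactamase status was set by Cj0299 PCR (281-bp amplimer) and by a nitrocefin colour change of sonicated lysate within 5 min, or within 30 min on repeat.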

Campylobacter jejuni [3] = assay: Antibacterial activity against bla gene-positive and nitrocefin reaction-positive beta-lactamase harboring Campylobacter jejuni isolate P790 by NCCLS agar doubling dilution method
How it was run: (§2)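 MICs by agar doubling dilution per the NCCLS (now CLSI) Campylobacter Working Group method. Isolates came from UK chicken flocks (feces, ceca or farm environment), 2000–2006. C. jejuni NCTC 11168 and C. coli NCTC 11366 served as control strains. The ampicillin resistance cutoff was 8 μg/ml; BSAC/CLSI Enterobacteriaceae guidelines were used for other agents.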

Campylobacter jejuni [4] = assay: Antibacterial activity against bla gene-negative and nitrocefin reaction-positive beta-lactamase harboring Campylobacter jejuni isolate P854 by NCCLS agar doubling dilution method; how it was run: as §1
Campylobacter jejuni [5] = assay: Antibacterial activity against bla gene-positive and nitrocefin reaction-positive beta-lactamase harboring Campylobacter jejuni isolate P1093 by NCCLS agar doubling dilution method; how it was run: as §1
Campylobacter jejuni [6] = assay: Antibacterial activity against bla gene-positive and nitrocefin reaction-negative beta-lactamase harboring Campylobacter jejuni NCTC 11168 by NCCLS agar doubling dilution method; how it was run: as §1
Campylobacter coli [7] = assay: Antibacterial activity against bla gene-positive and nitrocefin reaction-positive beta-lactamase harboring Campylobacter coli isolate P321 by NCCLS agar doubling dilution method; how it was run: as §1
Campylobacter coli [8] = assay: Antibacterial activity against Campylobacter coli by NCCLS agar doubling dilution method
How it was run: (§3)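 MICs by agar doubling dilution following the NCCLS (CLSI) Campylobacter Working Group procedure, applied to ampicillin- and amoxicillin-resistant isolates from UK chicken flocks (2000–2006). C. jejuni NCTC 11168 and C. coli NCTC 11366 served as control strains. Resistance was called at an ampicillin cutoff of 8 μg/ml. Other agents were judged against Enterobacteriaceae guidelines (BSAC, CLSI).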

Campylobacter jejuni [9] = assay: Antibacterial activity against Campylobacter jejuni isolate P1093 harboring blaOXA-61::cat gene by NCCLS agar doubling dilution method
How it was run: (§4)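 Agar doubling dilution MICs (NCCLS/CLSI Campylobacter Working Group method) against Cj0299-inactivated mutants. Mutants were made by transforming the C. jejuni isolate with pCI and selecting on Mueller-Hinton agar with 10 μg/ml chloramphenicol for 3–5 days. Chromosomal insertion was confirmed by PCR with Cj0299 and cat primers.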

Campylobacter jejuni [10] = assay: Antibacterial activity against bla gene-negative and nitrocefin reaction-negative beta-lactamase harboring Campylobacter jejuni isolate P1962 by NCCLS agar doubling dilution method; how it was run: as §1
Campylobacter coli [11] = assay: Antibacterial activity against Campylobacter coli assessed as resistant isolates by NCCLS agar doubling dilution method
How it was run: (§5)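 MICs by agar doubling dilution following the NCCLS (CLSI) Campylobacter Working Group procedure, with C. jejuni NCTC 11168 and C. coli NCTC 11366 as controls. Isolates came from UK chicken flocks, 2000–2006. Isolates were designated resistant at an ampicillin cutoff of 8 μg/ml. Enterobacteriaceae guidelines (BSAC, CLSI) were used as reference for the other agents.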

Campylobacter jejuni [12] = assay: Antibacterial activity against bla gene-negative and nitrocefin reaction-negative beta-lactamase harboring Campylobacter jejuni isolate P835 by NCCLS agar doubling dilution method; how it was run: as §1
Campylobacter jejuni [13] = assay: Antibacterial activity against bla gene-positive and nitrocefin reaction-positive beta-lactamase harboring Campylobacter jejuni isolate P286 by NCCLS agar doubling dilution method; how it was run: as §2
Campylobacter jejuni [14] = assay: Antibacterial activity against Campylobacter jejuni isolate P338 harboring blaOXA-61::cat gene by NCCLS agar doubling dilution method; how it was run: as §4
Campylobacter jejuni [15] = assay: Antibacterial activity against bla gene-negative and nitrocefin reaction-negative beta-lactamase harboring Campylobacter jejuni isolate P850 by NCCLS agar doubling dilution method; how it was run: as §1
Campylobacter jejuni [16] = assay: Antibacterial activity against bla gene-positive and nitrocefin reaction-positive beta-lactamase harboring Campylobacter jejuni isolate P305 by NCCLS agar doubling dilution method; how it was run: as §2
Campylobacter jejuni [17] = assay: Antibacterial activity against bla gene-positive and nitrocefin reaction-positive beta-lactamase harboring Campylobacter jejuni isolate P1730 by NCCLS agar doubling dilution method; how it was run: as §2
Campylobacter jejuni [18] = assay: Antibacterial activity against bla gene-positive and nitrocefin reaction-negative beta-lactamase harboring Campylobacter jejuni isolate P1699 by NCCLS agar doubling dilution method; how it was run: as §1
Campylobacter coli [19] = assay: Antibacterial activity against bla-positive and beta-lactamase-weakly positive Campylobacter coli isolate P1627 by NCCLS agar doubling dilution method; how it was run: as §2
Campylobacter jejuni [20] = assay: Antibacterial activity against bla gene-positive and nitrocefin reaction-negative beta-lactamase harboring Campylobacter jejuni isolate P1698 by NCCLS agar doubling dilution method; how it was run: as §1
Campylobacter jejuni [21] = assay: Antibacterial activity against bla gene-positive and nitrocefin reaction-positive beta-lactamase harboring Campylobacter jejuni isolate P338 by NCCLS agar doubling dilution method; how it was run: as §2
Campylobacter coli [22] = assay: Antibacterial activity against bla gene-positive and nitrocefin reaction-positive beta-lactamase harboring Campylobacter coli isolate P1826 by NCCLS agar doubling dilution method; how it was run: as §1
Campylobacter jejuni [23] = assay: Antibacterial activity against bla gene-positive and nitrocefin reaction-positive beta-lactamase harboring Campylobacter jejuni isolate P1650 by NCCLS agar doubling dilution method; how it was run: as §1
Campylobacter jejuni [24] = assay: Antibacterial activity against bla gene-negative and nitrocefin reaction-positive beta-lactamase harboring Campylobacter jejuni isolate P843 by NCCLS agar doubling dilution method; how it was run: as §1
Campylobacter jejuni [25] = assay: Antibacterial activity against bla gene-positive and nitrocefin reaction-positive beta-lactamase harboring Campylobacter jejuni isolate P285 by NCCLS agar doubling dilution method; how it was run: as §2
Campylobacter jejuni [26] = assay: Antibacterial activity against Campylobacter jejuni by NCCLS agar doubling dilution method; how it was run: as §3
Campylobacter jejuni [27] = assay: Antibacterial activity against bla gene-positive and nitrocefin reaction-positive beta-lactamase harboring Campylobacter jejuni isolate P316 by NCCLS agar doubling dilution method; how it was run: as §2
Campylobacter jejuni [28] = assay: Antibacterial activity against Campylobacter jejuni assessed as resistant isolates by NCCLS agar doubling dilution method; how it was run: as §5

CC1(C)S[C@@H]2[C@H](NC(=O)[C@H](N)c3ccccc3)C(=O)N2[C@H]1C(=O)O [AMPICILLIN]
47.5%: Activity (Campylobacter jejuni [28])
0.5 µg/mL: MIC (Campylobacter jejuni [1])
4 µg/mL: MIC (Campylobacter jejuni [6])
64 µg/mL: MIC (Campylobacter jejuni [2]) | MIC (Campylobacter jejuni [3]) | MIC50 (Campylobacter coli [8]) | MIC (Campylobacter jejuni [13]) | MIC (Campylobacter jejuni [16]) | MIC (Campylobacter jejuni [17]) | MIC (Campylobacter jejuni [18]) | MIC (Campylobacter jejuni [21]) | MIC (Campylobacter jejuni [23]) | MIC (Campylobacter jejuni [25]) | MIC50 (Campylobacter jejuni [26]) | MIC (Campylobacter jejuni [27])
32 µg/mL: MIC (Campylobacter jejuni [15]) | MIC (Campylobacter coli [19]) | MIC (Campylobacter jejuni [24])
67.4%: Activity (Campylobacter coli [11])
128 µg/mL: MIC (Campylobacter jejuni [4]) | MIC (Campylobacter jejuni [5]) | MIC (Campylobacter coli [7]) | MIC90 (Campylobacter coli [8]) | MIC (Campylobacter jejuni [20]) | MIC (Campylobacter coli [22]) | MIC90 (Campylobacter jejuni [26])
2 µg/mL: MIC (Campylobacter jejuni [9]) | MIC (Campylobacter jejuni [10]) | MIC (Campylobacter jejuni [12]) | MIC (Campylobacter jejuni [14])
